Assay results gathered from unrelated publications.
Lines come from different studies, so protocols differ.
AKR1B1: Aldo-keto reductase family 1 member B1 (AKR1B1, Homo sapiens, UniProt P15121)
CD36: Platelet glycoprotein 4 (CD36, Homo sapiens, UniProt P16671)
TRPM8: Transient receptor potential cation channel subfamily M member 8 (TRPM8, Homo sapiens, UniProt Q7Z2W7)
LATS2: Serine/threonine-protein kinase LATS2 (LATS2, Homo sapiens, UniProt Q9NRM7)

Cc1ccc(C(=O)Nc2ccc(S(=O)(=O)O)c3cc(S(=O)(=O)O)cc(S(=O)(=O)O)c23)cc1NC(=O)c1cccc(NC(=O)Nc2cccc(C(=O)Nc3cc(C(=O)Nc4ccc(S(=O)(=O)O)c5cc(S(=O)(=O)O)cc(S(=O)(=O)O)c45)ccc3C)c2)c1  Kd (Electrogenic aspartate/glutamate antiporter SLC25A13, mitochondrial (SLC25A13, Homo sapiens, UniProt Q9UJS0); binding; ITC; pH 6.5): 7.57 µM
CCCCC(=O)Nc1ccc(-c2ccc3ncn(CCC)c(=O)c3c2)cn1  Kd (Phosphatidylinositol 5-phosphate 4-kinase type-2 gamma (PIP4K2C, Homo sapiens, UniProt Q8TBX8); binding; competition with immobilised ligand): 0.00655 µM
COc1cc(/C=N/NC(=S)N/N=C/c2ccccc2)ccc1Oc1ccnc2cc(Cl)ccc12  IC50 (AKR1B1; enzyme activity; inhibitor; absorbance): 17.2 µM
O=C(c1ccccc1)c1ccc(OCCCn2cnc3ccccc3c2=O)cc1  Kd (CD36; binding; MST): 10 µM
O=C1NC(c2cccc([N+](=O)[O-])c2)=CCN1c1ccccc1O  EC50 (TRPM8; ion current; agonist; patch clamp): 0.412 µM
CCOc1cccc(C2CC(=O)Nc3c2c(C)nn3-c2ccc3nncn3n2)c1 (centres unmarked)  Kd (DNA damage-binding protein 1 (DDB1, Homo sapiens, UniProt Q16531); binding; SPR): 10 µM
COc1cc(/C=N/NC(=S)NN=Cc2ccc(CO)o2)ccc1Oc1ccnc2cc(Cl)ccc12  IC50 (AKR1B1; enzyme activity; inhibitor; absorbance): 21.3 µM
CCNC(=O)C1CC(C)CCC1C(C)C (centres unmarked)  EC50 (TRPM8; calcium signal; agonist): 8.36 µM
Cc1ncsc1-c1ccc(CNC(=O)[C@@H]2C[C@@H](O)CN2C(=O)[C@@H](NC(=O)COCCOCCOCCNC(=O)C[C@@H]2N=C(c3ccc(Cl)cc3)c3c(sc(C)c3C)-n3c(C)nnc32)C(C)(C)C)cc1  Kd (CD36; binding; SPR): 9.6 µM
Cc1cc(-c2ccnc3[nH]cc(F)c23)cc(F)c1[C@@]1(O)[C@H](C)CN(C2COC2)C[C@@H]1C  IC50 (LATS2; enzyme activity; inhibitor; radiometric): 0.009 µM
N#Cc1ccc(O[C@H]2CC[C@H](NC(=O)c3ccc(N4CCC(CN5CCN(c6cc7c(cc6F)C(=O)N(C6CCC(=O)NC6=O)C7=O)CC5)CC4)nn3)CC2)cc1Cl (some centres unmarked)  Kd (CD36; binding; SPR): 5.9 µM
CCCCC1OC(=O)c2ccccc21 (centres unmarked)  Kd (Vimentin (VIM, Homo sapiens, UniProt P08670); binding; SPR): 3.42 µM
Cc1cc(-c2ccnc3[nH]cc(F)c23)cc(F)c1[C@@]1(O)[C@H](C)CN(C2CCS(=O)(=O)CC2)C[C@@H]1C  Kd (LATS2; binding; TR-FRET): 0.0017 µM
COc1cc(/C=N/NC(=S)N/N=C/c2ccc(Br)s2)ccc1Oc1ccnc2cc(Cl)ccc12  IC50 (AKR1B1; enzyme activity; inhibitor; absorbance): 17.7 µM
N=C(N)NCC(=O)O  Kd (Sodium- and chloride-dependent taurine transporter (SLC6A6, Homo sapiens, UniProt P31641); binding; MST): 35.8 µM
Fc1c[nH]c2nccc(-c3ccc(C4CCNCC4)cc3)c12  IC50 (LATS2; enzyme activity; inhibitor; radiometric): 0.011 µM
COc1cc(/C=N/NC(=S)N/N=C\c2ccc(Cl)c(Cl)c2)ccc1Oc1ccnc2cc(Cl)ccc12  IC50 (AKR1B1; enzyme activity; inhibitor; absorbance): 13.4 µM
